Converted amounts (≈) assume the structure as drawn. Some results are limits rather than exact numbers.

Test system in the first series: not listed separately
The experiment in a line: Kinetic solubility of the compound in PBS buffer at pH 7.4 after 24 hrs by turbidimetric method. As to conditions: read-out: Kinetic_solubility. It counts as physicochemical. A digest of the protocol: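 Turbidimetric: doubling dilutions in DMSO diluted twenty-fold into PBS pH 7.4, equilibrated 24 h at room temperature, absorbance read at 620 nm. Value is highest concentration with no measurable precipitate.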
On to `NC(=O)c1c(F)ccc(OC(COC(=O)Nc2nnn[nH]2)c2nc(-c3ccc(C(F)(F)F)cc3)c(Br)o2)c1F` (racemic), for which the solubility kinetic at 24 h came to 800 µg/mL (≈ 1290 µM).

On to `CC(=O)OCC(Oc1ccc(F)c(C(N)=O)c1F)c1nc(-c2ccc(C(F)(F)F)cc2)c(Br)o1` (racemic), for which the solubility kinetic at 24 h was 25 µg/mL (≈ 45.5 µM).

Consider `NC(=O)c1c(F)ccc(OC(COC(=O)CCC(=O)O)c2nc(-c3ccc(C(F)(F)F)cc3)c(Br)o2)c1F` (racemic), for which the solubility kinetic at 24 h was 200 µg/mL (≈ 329 µM).

`NC(=O)c1c(F)ccc(OC(COP(=O)(O)O)c2nc(-c3ccc(C(F)(F)F)cc3)c(Br)o2)c1F` (racemic): the solubility kinetic at 24 h is above 800 µg/mL.

With `NC(=O)c1c(F)ccc(OC(COC(=O)NCC(=O)O)c2nc(-c3ccc(C(F)(F)F)cc3)c(Br)o2)c1F` (racemic), the solubility kinetic at 24 h turned out to be 800 µg/mL (≈ 1320 µM).

`NC(=O)c1c(F)ccc(OC(CC(O)CO)c2nc(-c3ccc(C(F)(F)F)cc3)c(Br)o2)c1F` (racemic): the solubility kinetic at 24 h was 100 µg/mL (≈ 181 µM).

Turning to `NC(=O)c1c(F)ccc(OC(COC(=O)N2CCNCC2)c2nc(-c3ccc(C(F)(F)F)cc3)c(Br)o2)c1F` (racemic), the solubility kinetic at 24 h was 200 µg/mL (≈ 323 µM).

Turning to `NC(=O)c1c(F)ccc(OCc2nc(-c3ccc(C(F)(F)F)cc3)c(Br)o2)c1F`, the solubility kinetic at 24 h stood at 12.5 µg/mL (≈ 26.2 µM).

For the compound `NC(=O)c1c(F)ccc(OC(CCCO)c2nc(-c3ccc(C(F)(F)F)cc3)c(Br)o2)c1F` (racemic), the solubility kinetic at 24 h is 50 µg/mL (≈ 93.4 µM).

In the case of `NC(=O)c1c(F)ccc(OC(COC(=O)NCCc2c[nH]cn2)c2nc(-c3ccc(C(F)(F)F)cc3)c(Br)o2)c1F` (racemic), the solubility kinetic at 24 h turned out to be 100 µg/mL (≈ 155 µM).

On to `NC(=O)c1c(F)ccc(OC(COC(=O)NCCN2CCCC2)c2nc(-c3ccc(C(F)(F)F)cc3)c(Br)o2)c1F` (racemic), for which the solubility kinetic at 24 h came out at 400 µg/mL (≈ 618 µM).

With `NC(=O)c1c(F)ccc(OC(CCC(=O)O)c2nc(-c3ccc(C(F)(F)F)cc3)c(Br)o2)c1F` (racemic), the solubility kinetic at 24 h was 400 µg/mL (≈ 728 µM).

Take `CNCCNC(=O)OCC(Oc1ccc(F)c(C(N)=O)c1F)c1nc(-c2ccc(C(F)(F)F)cc2)c(Br)o1` (racemic): the solubility kinetic at 24 h turned out to be 200 µg/mL (≈ 329 µM).

Test system in another series: not listed separately
Kind of series: Volume of distribution in Balb/c mouse at 3 mg/kg, iv by LC-MS/MS analysis. Conditions: in vivo. The arrangement: dose 3 mg/kg, route intravenous. The class given is ADME, organism-based.
Regarding `CC(Oc1ccc(F)c(C(N)=O)c1F)c1nc(-c2ccc(OC(F)(F)F)cc2)c(Cl)o1` (racemic), the distribution volume (Vd) (in general, the apparent volume that relates the amount in the body to the concentration in plasma or blood) came to 3.5 L/kg.

Test system in the next series: not listed separately
The experiment in a line: Clearance in Balb/c mouse at 3 mg/kg, iv by LC-MS/MS analysis. It counts as ADME, organism-based. The arrangement: dose 3 mg/kg, route intravenous. As to conditions: in vivo.
As to `CC(Oc1ccc(F)c(C(N)=O)c1F)c1nc(-c2ccc(OC(F)(F)F)cc2)c(Cl)o1` (racemic), the clearance (as a rule, the volume of plasma or blood freed of the substance per unit of time) was determined as 31 mL/min/kg.

Test system in a further series: not listed separately
Kind of series: Half life in Balb/c mouse at 3 mg/kg, iv by LC-MS/MS analysis. The class given is ADME, organism-based. The arrangement: dose 3 mg/kg, route intravenous. Conditions: in vivo.
Regarding `CC(Oc1ccc(F)c(C(N)=O)c1F)c1nc(-c2ccc(OC(F)(F)F)cc2)c(Cl)o1` (racemic), the half-life (in general, the time in which the quantity being followed falls by half) was 1.32 h.

Test system in the next series: not listed separately
Kind of series: Initial plasma concentration in Balb/c mouse at 3 mg/kg, iv by LC-MS/MS analysis.
Details: not given
More on the design: dose 3 mg/kg, route intravenous. The class given is ADME, organism-based.
On to `CC(Oc1ccc(F)c(C(N)=O)c1F)c1nc(-c2ccc(OC(F)(F)F)cc2)c(Cl)o1` (racemic), for which the C0 came to 2100 ng/mL.

Test system in the next series: not listed separately
The experiment in a line: AUC in Balb/c mouse at 3 mg/kg, iv by LC-MS/MS analysis. It counts as ADME, organism-based. The arrangement: dose 3 mg/kg, route intravenous. Conditions: plasma.
With `CC(Oc1ccc(F)c(C(N)=O)c1F)c1nc(-c2ccc(OC(F)(F)F)cc2)c(Cl)o1` (racemic), the area under the curve (AUC) (commonly concentration integrated over time) was found to be 1600 ng·h/mL.

The test system of another series is Staphylococcus aureus. The experiment in a line: Antibacterial activity against Staphylococcus aureus harboring FtsZ G196A mutant by broth microdilution method. The class given is functional.
Details: not given
A digest of the protocol:
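S. aureus ATCC 29213 derivative with G196A substitution in FtsZ; MIC by broth microdilution following CLSI guidelines; reported in µg/mL.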
For `NC(=O)c1c(F)ccc(OCc2nc3cc(Cl)cnc3s2)c1F`, the MIC is above 64 µg/mL.

Take `NC(=O)c1c(F)ccc(OCc2nc(-c3ccc(OC(F)(F)F)cc3)c(Cl)o2)c1F`: the MIC was determined as 8 µg/mL (≈ 17.8 µM).

Compound `C=CCc1oc(COc2ccc(F)c(C(N)=O)c2F)nc1-c1ccc(Cl)cc1` displayed an MIC above 64 µg/mL.

For `NC(=O)c1c(F)ccc(OCc2nc(-c3ccc(Cl)cc3)c(N)o2)c1F`, the MIC is above 64 µg/mL.

The compound `NC(=O)c1c(F)ccc(OCc2nc(-c3ccc(Cl)cc3)c(CCCO)o2)c1F` showed an MIC above 64 µg/mL.

`NC(=O)c1c(F)ccc(O[C@@H](CO)c2nc(-c3ccc(C(F)(F)F)cc3)c(Br)o2)c1F` returned an MIC of 64 µg/mL (≈ 126 µM).

Turning to `NC(=O)c1c(F)ccc(OCc2nc(-c3ccc(Cl)cc3)co2)c1F`, the MIC is above 64 µg/mL.

The compound `Cc1oc(COc2ccc(F)c(C(N)=O)c2F)nc1-c1ccc(Cl)cc1` had an MIC above 64 µg/mL.

Compound `NC(=O)c1c(F)ccc(OCc2nc(-c3ccc(C(F)(F)F)cc3)c(Br)o2)c1F` showed an MIC of 4 µg/mL (≈ 8.38 µM).

In the next series the target is T1, Cell division protein FtsZ (Staphylococcus aureus) (UniProt P0A031).
T1 sequence (whole entry): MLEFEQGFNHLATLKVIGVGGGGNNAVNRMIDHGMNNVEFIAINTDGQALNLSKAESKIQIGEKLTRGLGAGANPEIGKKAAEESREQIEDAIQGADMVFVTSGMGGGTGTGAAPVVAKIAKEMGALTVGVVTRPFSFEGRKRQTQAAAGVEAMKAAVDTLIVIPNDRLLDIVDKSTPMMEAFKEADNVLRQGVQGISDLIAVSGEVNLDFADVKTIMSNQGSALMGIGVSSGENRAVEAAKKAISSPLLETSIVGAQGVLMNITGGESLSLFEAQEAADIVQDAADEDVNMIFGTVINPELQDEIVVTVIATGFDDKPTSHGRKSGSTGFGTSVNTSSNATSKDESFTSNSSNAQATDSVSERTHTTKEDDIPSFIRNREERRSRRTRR
Kind of series: Inhibition of Staphylococcus aureus ATCC 29213 FtsZ-mediated cell division phenotype.
Details: not given
A digest of the protocol: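 S. aureus ATCC 29213 cell division inhibition assay run alongside MIC testing; value is the lowest concentration at which an inhibition of cell division phenotype was seen (µg/mL).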
`NC(=O)c1c(F)ccc(OCc2nc3cc(Cl)cnc3s2)c1F` returned an MIC of 0.5 µg/mL (≈ 1.41 µM).

As for `NC(=O)c1c(F)ccc(OCc2nc(-c3ccc(OC(F)(F)F)cc3)c(Cl)o2)c1F`, the MIC was 0.12 µg/mL (≈ 0.267 µM).

Compound `C=CCc1oc(COc2ccc(F)c(C(N)=O)c2F)nc1-c1ccc(Cl)cc1` came in with an MIC of 0.06 µg/mL (≈ 0.148 µM).

`CC(Oc1ccc(F)c(C(N)=O)c1F)c1nc(-c2ccc(OC(F)(F)F)cc2)c(Cl)o1` (racemic) yielded an MIC of 0.25 µg/mL (≈ 0.54 µM).

`NC(=O)c1c(F)ccc(OCc2nc(-c3ccc(Cl)cc3)c(N)o2)c1F` showed an MIC above 64 µg/mL.

Regarding `NC(=O)c1c(F)ccc(OCc2nc(-c3ccc(Cl)cc3)c(CCCO)o2)c1F`, the MIC amounted to 2 µg/mL (≈ 4.73 µM).

`NC(=O)c1c(F)ccc(O[C@@H](CO)c2nc(-c3ccc(C(F)(F)F)cc3)c(Br)o2)c1F` showed an MIC of 16 µg/mL (≈ 31.5 µM).

For the compound `NC(=O)c1c(F)ccc(OCc2nc(-c3ccc(Cl)cc3)co2)c1F`, the MIC was 4 µg/mL (≈ 11 µM).

Take `CC(=O)OCC(Oc1ccc(F)c(C(N)=O)c1F)c1nc(-c2ccc(C(F)(F)F)cc2)c(Br)o1` (racemic): the MIC worked out at 0.5 µg/mL (≈ 0.91 µM).

Turning to `Cc1oc(COc2ccc(F)c(C(N)=O)c2F)nc1-c1ccc(Cl)cc1`, the MIC was 0.5 µg/mL (≈ 1.32 µM).

Consider `NC(=O)c1c(F)ccc(OC(CC(O)CO)c2nc(-c3ccc(C(F)(F)F)cc3)c(Br)o2)c1F` (racemic), for which the MIC amounted to 0.5 µg/mL (≈ 0.907 µM).

For the compound `NC(=O)c1c(F)ccc(OCc2nc(-c3ccc(C(F)(F)F)cc3)c(Br)o2)c1F`, the MIC came to 0.12 µg/mL (≈ 0.251 µM).

For the compound `NC(=O)c1c(F)ccc(OC(CCCO)c2nc(-c3ccc(C(F)(F)F)cc3)c(Br)o2)c1F` (racemic), the MIC came out at 1 µg/mL (≈ 1.87 µM).

Consider `NC(=O)c1c(F)ccc(OC(CCC(=O)O)c2nc(-c3ccc(C(F)(F)F)cc3)c(Br)o2)c1F` (racemic), for which the MIC stood at 8 µg/mL (≈ 14.6 µM).

A further series concerns Staphylococcus aureus. Kind of series: Antibacterial activity against Staphylococcus aureus ATCC 29213 by broth microdilution method. The class given is functional.
Details: not given
Put shortly: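 Broth microdilution MIC per CLSI guidelines against S. aureus ATCC 29213; MIC in µg/mL.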
Background: Broth dilution looks for growth in wells or tubes with falling amounts of substance.
Compound `NC(=O)c1c(F)ccc(OCc2nc3cc(Cl)cnc3s2)c1F` yielded an MIC of 1 µg/mL (≈ 2.81 µM).

For the compound `NC(=O)c1c(F)ccc(OCc2nc(-c3ccc(OC(F)(F)F)cc3)c(Cl)o2)c1F`, the MIC worked out at 0.12 µg/mL (≈ 0.267 µM).

`C=CCc1oc(COc2ccc(F)c(C(N)=O)c2F)nc1-c1ccc(Cl)cc1`: the MIC came out at 0.06 µg/mL (≈ 0.148 µM).

`CC(Oc1ccc(F)c(C(N)=O)c1F)c1nc(-c2ccc(OC(F)(F)F)cc2)c(Cl)o1` (racemic) gave an MIC of 0.12 µg/mL (≈ 0.259 µM).

On to `NC(=O)c1c(F)ccc(OCc2nc(-c3ccc(Cl)cc3)c(N)o2)c1F`, for which the MIC was above 64 µg/mL.

As for `NC(=O)c1c(F)ccc(OCc2nc(-c3ccc(Cl)cc3)c(CCCO)o2)c1F`, the MIC was determined as 2 µg/mL (≈ 4.73 µM).

As for `NC(=O)c1c(F)ccc(O[C@@H](CO)c2nc(-c3ccc(C(F)(F)F)cc3)c(Br)o2)c1F`, the MIC came to 16 µg/mL (≈ 31.5 µM).

Consider `NC(=O)c1c(F)ccc(OCc2nc(-c3ccc(Cl)cc3)co2)c1F`, for which the MIC was 4 µg/mL (≈ 11 µM).

Consider `CC(=O)OCC(Oc1ccc(F)c(C(N)=O)c1F)c1nc(-c2ccc(C(F)(F)F)cc2)c(Br)o1` (racemic), for which the MIC worked out at 0.5 µg/mL (≈ 0.91 µM).

The compound `Cc1oc(COc2ccc(F)c(C(N)=O)c2F)nc1-c1ccc(Cl)cc1` showed an MIC of 0.5 µg/mL (≈ 1.32 µM).

Take `NC(=O)c1c(F)ccc(OC(CC(O)CO)c2nc(-c3ccc(C(F)(F)F)cc3)c(Br)o2)c1F` (racemic): the MIC was 0.5 µg/mL (≈ 0.907 µM).

In turn, `NC(=O)c1c(F)ccc(OCc2nc(-c3ccc(C(F)(F)F)cc3)c(Br)o2)c1F` yielded an MIC of 0.12 µg/mL (≈ 0.251 µM).

Turning to `NC(=O)c1c(F)ccc(OC(CCCO)c2nc(-c3ccc(C(F)(F)F)cc3)c(Br)o2)c1F` (racemic), the MIC was determined as 1 µg/mL (≈ 1.87 µM).

On to `NC(=O)c1c(F)ccc(OC(CCC(=O)O)c2nc(-c3ccc(C(F)(F)F)cc3)c(Br)o2)c1F` (racemic), for which the MIC came out at 8 µg/mL (≈ 14.6 µM).

These data come from ChEMBL document CHEMBL3098047, “Design, synthesis and structure-activity relationships of substituted oxazole-benzamide antibacterial inhibitors of FtsZ” (Bioorg Med Chem Lett, 2014).
